Laboratory results reported in paper PMC2704382 (Cell, 2009).
One block for each molecule: values may come before it.

Assays:
GSK3β [1] = experiment: In vitro GSK3β kinase assay; type: biochemical; conditions: 2 µM protein
GSK3β [2] = type: binding; conditions: GST-tagged DISC1 fragments, purified His-tagged GSK3β, in vitro
AHPs = experiment: AHP cell proliferation assay; type: cell-based; conditions: 200 ng/ml in culture medium; cell numbers counted for 2 days; n=3
Procedure, shortened: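 Adult hippocampal progenitors transduced 2 days with GFP-expressing lentivirus (control, DISC1 shRNA or WT-hDISC1), then FACS-sorted on GFP. 2×10^4 cells seeded per well in medium with recombinant Wnt3a (200 ng/ml) or vehicle. Cells counted each day for 2 days; n=3.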

Inhibition of GSK3β autophosphorylation (GSK3β [1]): started to inhibit
B1: DISC1 221–355: GST-tagged DISC1 protein fragment spanning 221–355 (protein, UniProt Q9NRI5 221-355, looked up, fragment)
chain: GERGEAEGCPPSREAESHCQSPQEMGAKAASLDGPHEDPRCLSRPFSLLATRVSADLAQAARNSSRPERDMHSLPDMDPGSSSSLDPSLAGCGGDGSSGSGDAHSWDTLLRKWEPVLRDCLLRNRRQMEVISLRL
modifications: GST tag

Inhibition of GSK3β autophosphorylation (GSK3β [1]): started to inhibit
B2: DISC1 356–595: GST-tagged DISC1 protein fragment spanning residues 356–595 (protein)
chain: LKLQKCQEKVVEDGDYDTAETLRQRLEELEQEKGRLSWALPSQQPALRSFLGYLAAQIQVALHGATQRAGSDDPEAPLEGQLRTTAQDSLPASITRRDWLIREKQRLQKEIEALQARMSALEAKEKRLSQELEEQEVLLRWPGCDLMALVAQMSPGQLQEVSKALGETLTSANQAPFQVEPPETLRSLRERTKSLNLAVRELTAQVCSGEKLCSSLRRRLSDLDTRLPALLEAKMLALSG
modifications: left off: GST, end not stated, kept
Interaction with GSK3β (GSK3β [2]): strong interactions

B3: Wnt3a: recombinant Wnt3a protein (protein, UniProt P56704 19-352, looked up)
Protein Wnt-3a: SYPIWWSLAVGPQYSSLGSQPILCASIPGLVPKQLRFCRNYVEIMPSVAEGIKIGIQECQHQFRGRRWNCTTVHDSLAIFGPVLDKATRESAFVHAIASAGVAFAVTRSCAEGTAAICGCSSRHQGSPGKGWKWGGCSEDIEFGGMVSREFADARENRPDARSAMNRHNNEAGRQAIASHMHLKCKCHGLSGSCEVKTCWWSQPDFRAIGDFLKDKYDSASEMVVEKHRESRGWVETLRPRYTYFKVPTERDLVYYEASPNFCEPNPETGSFGTRDRTCNVSSHGIDGCDLLCCGRGHNARAERRREKCRCVFHWCCYVSCQECTRVYDVHTCK
Proliferation of AHPs (AHPs): significantly stimulated
